Values after ≈ are worked out from the molar mass of the structure shown. Active and inactive are the calls of the source. No cut-off for these calls is given here.
Columns and labels:
Enterococcus faecalis = assay: Antibacterial activity against vancomycin resistant Enterococcus faecalis GC 2242 by microbroth dilution method; format: functional
Staphylococcus aureus = assay: Antibacterial activity against methicillin resistant Staphylococcus aureus GC 1131 by micro-broth dilution method; format: functional; conditions: Staphylococcus aureus, GC 1131; read-out: MIC
[1] = target: T1, UDP-N-acetylenolpyruvoylglucosamine reductase (Escherichia coli K-12, UniProt P08373); assay: Inhibition of MurB activity
T1 sequence (P08373 whole entry): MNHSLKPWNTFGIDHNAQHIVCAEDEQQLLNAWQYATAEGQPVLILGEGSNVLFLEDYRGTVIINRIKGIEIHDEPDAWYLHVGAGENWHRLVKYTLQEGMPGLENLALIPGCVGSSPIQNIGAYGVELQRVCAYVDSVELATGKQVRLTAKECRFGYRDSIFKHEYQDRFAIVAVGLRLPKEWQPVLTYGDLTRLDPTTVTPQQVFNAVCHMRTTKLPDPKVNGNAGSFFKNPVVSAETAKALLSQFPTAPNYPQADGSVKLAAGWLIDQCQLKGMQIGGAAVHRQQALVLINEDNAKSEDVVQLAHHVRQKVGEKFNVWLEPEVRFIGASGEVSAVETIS
How it was run: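 Recombinant E. coli MurB was expressed in BL21(λDE3) and purified. Enzyme (20 nM) was preincubated 20 min with inhibitor at 1.6, 3.2, 6.4, 12.8, 25 and 50 µM. Reaction in 50 mM Tris-HCl pH 8.0 with 10 mM KCl, 50 µM enolpyruvyl UDP-GlcNAc and 100 µM NADPH. NADPH oxidation followed as A340 decrease over 5 min. IC50 from sigmoid Hill fit, mean of three runs.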

Streptococcus pneumoniae [2] = assay: Antibacterial activity against penicillin resistant Streptococcus pneumoniae GC 1894 by microbroth dilution method; format: functional
Escherichia coli = assay: Antibacterial activity against Escherichia coli GC 4560 (imp) by micro-broth dilution method; format: functional
How it was run: (§1)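 Broth microdilution in Mueller-Hinton II medium per NCCLS recommendations. Inoculum 5 × 10⁵ cfu/mL, compound range 0.06-128 µg/mL. MIC read after 18 h at 35 °C in ambient air.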

Streptococcus pneumoniae [3] = assay: Antibacterial activity against Streptococcus pneumoniae in presence of 4% bovine serum albumin; format: functional
Candida albicans = assay: Antibacterial activity against Candida albicans by micro-broth dilution method; format: functional, organism-based; how it was run: as §1
[4] = test system: Staphylococcus epidermidis; assay: Inhibition of soluble peptidoglycan biosynthesis in Staphylococcus epidermidis; format: functional, organism-based
How it was run: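 S. epidermidis was grown in BHI to OD600 0.6, washed and concentrated tenfold in cell-wall-enriched medium. Cells incubated with 50 µg/mL chloramphenicol, 100 µg/mL penicillin G, [¹⁴C]-GlcNAc (2.9 µM/40 nCi) and compound at 0-25 µg/mL, 1 h, 37 °C, shaking. Supernatant precipitated with 5% TCA/0.4% BSA, 30 min at 4 °C, then filtered and scintillation counted.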

[5] = Enterococcus faecalis, GC 2242, read-out: MIC
[6] = Streptococcus pneumoniae, GC 1894, read-out: MIC
[7] = Escherichia coli, GC 4560, read-out: MIC

Row | Structure (SMILES) | MIC (Enterococcus faecalis; [5]) [µg/mL] | MIC (Staphylococcus aureus) [µg/mL] | IC50 [1] [µM] | MIC (Streptococcus pneumoniae [2]; [6]) [µg/mL] | MIC (Escherichia coli; [7]) [µg/mL] | MIC (Enterococcus faecalis) [µg/mL] | MIC (Streptococcus pneumoniae [3]) [µg/mL] | MIC (Streptococcus pneumoniae [2]) [µg/mL] | MIC (Escherichia coli) [µg/mL] | Activity (Candida albicans) | IC50 [4] [µM]
1 | O=C1CC(=O)N(c2ccc(F)cc2)N1c1ccc(F)cc1 | 128 (≈ 444 µM) | 128 (≈ 444 µM) | > 87 | 64 (≈ 222 µM) | 64 (≈ 222 µM) |  |  |  |  |  | 
2 | COc1ccc(C(=O)c2c(O)n(-c3ccc(Cl)cc3)n(-c3ccc(Cl)cc3)c2=O)cc1 |  | 11.3 (≈ 24.8 µM) | 10 |  |  | 5.7 (≈ 12.5 µM) | > 128 | 2.8 (≈ 6.15 µM) | 23 (≈ 50.5 µM) | inactive | 
3 | CCCCOc1ccc(C(=O)c2c(O)n(-c3ccc(Cl)cc3)n(-c3ccc(Cl)cc3)c2=O)cc1 | 0.39 (≈ 0.784 µM) | 1.6 (≈ 3.22 µM) | 4.5 | 0.39 (≈ 0.784 µM) | > 100 |  | > 128 |  |  | inactive | 7.3
4 | O=C(Nc1ccccc1)c1c(O)n(-c2ccccc2)n(-c2ccccc2)c1=O | 8 (≈ 21.5 µM) | 64 (≈ 172 µM) | 54 | 16 (≈ 43.1 µM) | > 128 |  | > 128 |  |  | inactive | 
5 | O=C(Nc1ccc(C(F)(F)F)cc1)c1c(O)n(-c2cccc(Cl)c2)n(-c2cccc(Cl)c2)c1=O | < 0.12 | 0.5 (≈ 0.984 µM) | 8.7 | < 0.12 | 64 (≈ 126 µM) |  | > 128 |  |  | inactive | 2.2
6 | O=C1CC(=O)N(c2ccc(Cl)c(Cl)c2)N1c1ccc(Cl)c(Cl)c1 | 8 (≈ 20.5 µM) | 8 (≈ 20.5 µM) | 25.1 | 4 (≈ 10.3 µM) | 32 (≈ 82 µM) |  |  |  |  |  | 41
7 | O=C(Nc1ccc(Br)cc1)c1c(O)n(-c2ccccc2)n(-c2ccccc2)c1=O | 1 (≈ 2.22 µM) | 16 (≈ 35.5 µM) | 42 | 1 (≈ 2.22 µM) | > 128 |  | > 128 |  |  | inactive | 
8 | O=C1CC(=O)N(c2ccccc2)N1c1ccccc1 |  |  | > 100 |  |  |  |  |  |  |  | 
9 | O=C(c1cccs1)c1c(O)n(-c2ccc(Cl)cc2)n(-c2ccc(Cl)cc2)c1=O | 1.3 (≈ 3.01 µM) | 5.4 (≈ 12.5 µM) | 5.8 | 0.67 (≈ 1.55 µM) | 21.6 (≈ 50.1 µM) |  | > 128 |  |  | inactive | 1
10 | COc1ccc(CC(=O)c2c(O)n(-c3ccc(Cl)cc3)n(-c3ccc(Cl)cc3)c2=O)cc1 | 1.4 (≈ 2.98 µM) | 11.7 (≈ 24.9 µM) | 40 | 0.73 (≈ 1.56 µM) | > 94 |  | > 128 |  |  | inactive | 
11 | O=C(Nc1ccc(C(F)(F)F)cc1)c1c(O)n(-c2ccc(Cl)cc2)n(-c2ccc(Cl)cc2)c1=O |  |  | 5.9 |  |  |  |  |  | 16 (≈ 31.5 µM) | inactive | 8.3
12 | O=C(Nc1ccc(Cl)c(Cl)c1)c1c(O)n(-c2ccc(Cl)c(Cl)c2)n(-c2ccc(Cl)c(Cl)c2)c1=O | 0.5 (≈ 0.865 µM) | 64 (≈ 111 µM) | 4.8 | 0.5 (≈ 0.865 µM) | > 128 |  | > 128 |  |  | inactive | 
